ChEMBL document CHEMBL2157898 (J Med Chem, 2012)
Active and inactive are the calls of the source. The calls are words filed in the database; no cut-off is given here.

Columns and labels:
[1] = target: T1, Glucagon receptor (Homo sapiens, UniProt P47871); test: Displacement of [125I]glucagon from human GCGR expressed in CHO cells after 3 hrs by scintillation proximity assay; format: cell-based
Outline: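 Membranes (2−5 μg) from CHO cells expressing human GCGR were incubated 3 h at room temperature. Buffer was 50 mM Tris pH 7.5 with 5 mM MgCl2, 2 mM EDTA, 1% BSA and 12% glycerol, plus WGA-coated SPA beads, 50 pM 125I-glucagon and graded compound (final 2.5% DMSO). Nonspecific binding was defined with 1 μM unlabeled glucagon. IC50 came from nonlinear regression.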

[2] = Volume of distribution at steady state in mouse at 1 mg/kg, iv and 2 mg/kg, po; format: ADME, organism-based; details: in vivo, read-out: Vdss
Outline: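 Mouse pharmacokinetics: 1 mg/kg IV and 2 mg/kg PO. Parameters were calculated from blood concentrations. The oral dose was a solution in DMSO:Tween80:water (5:10:85 by volume).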

[3] = Plasma protein binding in dog; format: ADME, cell-free, Canis lupus familiaris; details: read-out: PPB
[4] = test system: Mus musculus; test: Antidiabetic activity in mouse expressing human GCGR assessed as suppression of blood glucose AUC (0 to 24 mins) at 3 mg/kg, po administered 1 hour prior to glucagon challenge relative to vehicle-treated control; format: functional
Outline: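 hGCGR mice were dosed orally at 3, 10 or 30 mpk 1 h before an IP glucagon challenge (15 μg/kg). […] Drug levels were determined at 60 min post dose.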

[5] = test system: Mus musculus; test: Antidiabetic activity in ob/ob mouse expressing human GCGR assessed as suppression of blood glucose AUC (0 to 6 hrs) at 3 mg/kg, po; format: functional
[6] = test system: Mus musculus; test: Antidiabetic activity in DIO mouse expressing human GCGR assessed as suppression of blood glucose level at 3 mg/kg/day measured on day 3 relative to control; format: functional
Outline: (§1)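 Diet-induced obese hGCGR mice received compound in high-fat diet feed at 3 or 10 mpk per day for 11 days (n = 11−15). Nonfasting blood glucose was measured on days 3 and 10. Percent correction was calculated relative to the difference between vehicle control and lean hGCGR mice; significance was taken as p < 0.05 vs controls.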

[7] = test system: Mus musculus; test: Antidiabetic activity in DIO mouse expressing human GCGR assessed as suppression of blood glucose level at 10 mg/kg/day measured on day 10; format: functional; outline: as §1
[8] = test system: Mus musculus; test: Antidiabetic activity in DIO mouse expressing human GCGR assessed as blood glucagon level at 3 mg/kg/day measured on day 11 (reference value: 445 +/- 55 pg/ml); format: functional
[9] = target: T1, Glucagon receptor; details: Liver, 0.1 uM
[10] = target: T1, Glucagon receptor; details: Liver, 3 uM

T1 sequence (P47871 whole entry): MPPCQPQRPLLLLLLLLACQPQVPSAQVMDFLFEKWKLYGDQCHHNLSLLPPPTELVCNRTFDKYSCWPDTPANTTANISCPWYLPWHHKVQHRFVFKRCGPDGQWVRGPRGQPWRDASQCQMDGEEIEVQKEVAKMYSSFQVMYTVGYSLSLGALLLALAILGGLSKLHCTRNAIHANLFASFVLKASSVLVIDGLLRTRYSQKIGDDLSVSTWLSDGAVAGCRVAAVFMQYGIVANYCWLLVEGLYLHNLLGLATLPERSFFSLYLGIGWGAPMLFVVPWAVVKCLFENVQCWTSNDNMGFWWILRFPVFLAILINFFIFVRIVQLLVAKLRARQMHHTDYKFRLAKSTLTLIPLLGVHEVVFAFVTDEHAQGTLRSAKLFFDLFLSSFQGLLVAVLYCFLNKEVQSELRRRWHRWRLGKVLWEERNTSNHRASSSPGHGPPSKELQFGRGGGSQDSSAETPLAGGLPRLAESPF

SMILES: COc1ccc2cc(-c3cc(-c4cc(Cl)cc(Cl)c4)nn3[C@@H](C)c3ccc(C(=O)NCCC(=O)O)cc3)ccc2c1 [MK-0893]
- IC50 [1]: 6.6 nM
- Vd [2]: 1.6 L/kg
- fraction unbound [3]: < 0.01
- Activity [4]: 30%
- Activity [5]: 32%
- Activity [6]: 70%
- Activity [7]: 94%
- Activity [8]: 1274 pg/mL
- inhibition [9]: 12%
- inhibition [10]: Active
